Twelve molecules from ChEMBL document CHEMBL3769383, “Cefsulodin Inspired Potent and Selective Inhibitors of mPTPB, a Virulent Phosphatase from Mycobacterium tuberculosis” (ACS Med Chem Lett, 2015) can be followed below.

Calls of active or inactive are those of the source. No cut-off for these calls is given here.

For test [1], the system named is BL21-DE3. The test can be described thus: Potency index, ratio of SPAA IC50 to compound IC50 for Mycobacterium tuberculosis PTPB expressed in Escherichia coli BL21/DE3 cells.
A short description of test [2]: Inhibition of Mycobacterium tuberculosis PTPB expressed in Escherichia coli BL21/DE3 cells using pNPP as substrate after 5 mins by spectrophotometry.
A short description of test [3]: Inhibition of Mycobacterium tuberculosis PTPB.
A short description of test [4]: Reversible competitive inhibition of Mycobacterium tuberculosis PTPB expressed in Escherichia coli BL21/DE3 cells using pNPP as substrate after 5 mins.
The test system of test [5] is BL21-DE3. Put plainly: Inhibition of Mycobacterium tuberculosis PTPB expressed in Escherichia coli BL21/DE3 cells using pNPP as substrate at 200 uM after 5 mins by spectrophotometry. An outline of the steps: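 Single-point screen: the test compound is present at 200 μM in the assay (a compound concentration, not a substrate level). The read-out is phosphatase-catalysed hydrolysis of para-nitrophenyl phosphate.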

For `O=C(NC1CC1)C(c1ccccc1)S(=O)(=O)O` (racemic), the Ratio IC50 in the test with BL21-DE3 [1] was determined as 32. The IC50 in test [2] came to 5600 nM.
The molecule `O=C(Nc1ccc(-c2ccccc2)cc1)C(c1ccccc1)S(=O)(=O)O` (racemic) had an IC50 in test [2] of 196 nM.
Consider `CCCNC(=O)C(c1ccccc1)S(=O)(=O)O` (racemic), for which the Ratio IC50 in the test with BL21-DE3 [1] is 11. This molecule gave an IC50 in test [2] of 16000 nM.
Take `O=C(C(c1ccccc1)S(=O)(=O)O)N1CCCCC1` (racemic): the Ratio IC50 in the test on BL21-DE3 [1] turned out to be 180. In test [2], this molecule yielded an IC50 of 950 nM.
`O=C(NCCc1ccc(Cl)cc1Cl)C(c1ccccc1)S(=O)(=O)O` (racemic): in test [2], the IC50 stood at 290 nM.
The molecule `NC(=O)c1cc[n+](CC2=C(C(=O)O)N3C(=O)[C@@H](NC(=O)[C@@H](c4ccccc4)S(=O)(=O)[O-])[C@H]3SC2)cc1` [CEFSULODIN SODIUM] displayed an IC50 in test [3] of 16000 nM.
On to `O=C(Nc1ccccc1)C(c1ccccc1)S(=O)(=O)O` (racemic), for which, in the test with BL21-DE3 [1], the Ratio IC50 was determined as 180. Also, inhibition in test [2] was half-maximal at 1000 nM (IC50).
`O=C(C(c1ccccc1)S(=O)(=O)O)N1CCC(Cc2ccccc2)CC1` (racemic) displayed an IC50 in test [2] of 40 nM.
As for `NC(=O)C(c1ccccc1)S(=O)(=O)O` (configuration not stated), the Ki in test [4] came out at 73400 nM. The same molecule yielded an IC50 in test [2] of 180000 nM.
In test [2], `O=C(Nc1cccc2ccccc12)C(c1ccccc1)S(=O)(=O)O` (racemic) gave an IC50 of 720 nM.
Turning to `NC(=O)c1ccncc1`, the inhibition result with BL21-DE3 [5] was “inactive”.
For the molecule `CC(=O)OCC1=C(C(=O)O)N2C(=O)[C@@H](N)[C@H]2SC1`, in the test on BL21-DE3 [5], the inhibition entry is “inactive”.

Usually IC50 stands for the concentration that gives 50% inhibition. A higher IC50 goes with weaker potency. A word on the Ki: it is a dissociation constant, usually derived from enzyme kinetics or from competition with a known ligand.
